Test results from the M2OR odorant receptor database.

How the values were obtained:
Conditions in all cases: stereoisomer not certain
OR5D13 (Homo sapiens) = OR5D13 (Homo sapiens) (UniProt Q8NGL4)
In short: (§1)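 Values were gathered from published papers (main text and supplementary material), with extra details requested from the original authors when needed, and checked for typos and inconsistencies. Each receptor–molecule pair is called responsive (active) if the original authors judged the measured signal statistically different from baseline, and non-responsive (inactive) otherwise. Assay methods varied by source, often transient mammalian cell-line luciferase assays. Recorded details include cell line, G-protein, co-transfected protein and tags.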

OR5D14 (Homo sapiens) = OR5D14 (Homo sapiens) (UniProt Q8NGL3)
In short: as §1

OR5D16 (Homo sapiens) = OR5D16 (Homo sapiens) (UniProt Q8NGK9)
In short: as §1

OR5D18 (Homo sapiens) = OR5D18 (Homo sapiens) (UniProt Q8NGL1)
In short: as §1

OR5DD C62Y = system: OR5DD C62Y
In short: as §1

OR5DE S249A L290P = system: OR5DE S249A L290P
In short: as §1

OR5DG A156T = system: OR5DG A156T
In short: as §1

OR5DI = system: OR5DI
In short: as §1

OR5F1 (Homo sapiens) = OR5F1 (Homo sapiens) (UniProt O95221)
In short: as §1

OR5F1 = system: OR5F1
In short: as §1

Measured: odorant receptor agonist call

OR5D18 (Homo sapiens), sequence (Q8NGL1 whole entry): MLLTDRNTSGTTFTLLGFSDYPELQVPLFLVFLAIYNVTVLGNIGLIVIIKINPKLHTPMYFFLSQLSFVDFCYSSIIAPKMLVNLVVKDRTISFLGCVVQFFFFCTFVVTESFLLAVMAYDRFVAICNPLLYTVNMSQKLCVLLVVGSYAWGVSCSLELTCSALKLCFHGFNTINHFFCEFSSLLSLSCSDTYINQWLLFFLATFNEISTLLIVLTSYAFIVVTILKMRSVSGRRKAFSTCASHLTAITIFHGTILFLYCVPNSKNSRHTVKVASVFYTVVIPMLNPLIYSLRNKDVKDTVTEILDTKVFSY
OR5D13 (Homo sapiens), sequence (Q8NGL4 whole entry): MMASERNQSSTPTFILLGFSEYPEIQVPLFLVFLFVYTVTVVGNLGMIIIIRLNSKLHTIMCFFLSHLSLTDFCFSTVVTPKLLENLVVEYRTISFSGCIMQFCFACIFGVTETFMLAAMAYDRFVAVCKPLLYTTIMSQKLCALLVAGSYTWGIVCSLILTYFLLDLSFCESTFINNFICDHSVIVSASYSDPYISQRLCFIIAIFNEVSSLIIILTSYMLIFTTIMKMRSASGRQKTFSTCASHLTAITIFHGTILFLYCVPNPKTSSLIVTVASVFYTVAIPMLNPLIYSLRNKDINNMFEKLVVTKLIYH
OR5F1 (Homo sapiens), sequence (O95221 whole entry): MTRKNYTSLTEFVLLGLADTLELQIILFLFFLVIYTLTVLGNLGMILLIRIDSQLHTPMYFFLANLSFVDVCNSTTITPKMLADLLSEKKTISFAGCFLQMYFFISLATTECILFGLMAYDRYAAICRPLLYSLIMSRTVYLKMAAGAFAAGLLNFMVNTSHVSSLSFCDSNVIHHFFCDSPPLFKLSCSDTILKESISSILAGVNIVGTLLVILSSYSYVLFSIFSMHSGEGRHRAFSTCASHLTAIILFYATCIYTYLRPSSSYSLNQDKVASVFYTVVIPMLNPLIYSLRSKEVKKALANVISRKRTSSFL
OR5D14 (Homo sapiens), sequence (Q8NGL3 whole entry): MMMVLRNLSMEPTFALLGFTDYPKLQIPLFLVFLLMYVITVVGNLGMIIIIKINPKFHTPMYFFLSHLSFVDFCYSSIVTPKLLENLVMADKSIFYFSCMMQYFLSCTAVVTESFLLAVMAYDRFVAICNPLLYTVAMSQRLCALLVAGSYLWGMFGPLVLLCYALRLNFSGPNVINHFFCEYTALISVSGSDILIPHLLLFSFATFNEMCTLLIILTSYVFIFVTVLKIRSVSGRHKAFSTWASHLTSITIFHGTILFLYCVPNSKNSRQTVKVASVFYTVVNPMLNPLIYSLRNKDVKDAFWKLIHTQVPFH
OR5D16 (Homo sapiens), sequence (Q8NGK9 whole entry): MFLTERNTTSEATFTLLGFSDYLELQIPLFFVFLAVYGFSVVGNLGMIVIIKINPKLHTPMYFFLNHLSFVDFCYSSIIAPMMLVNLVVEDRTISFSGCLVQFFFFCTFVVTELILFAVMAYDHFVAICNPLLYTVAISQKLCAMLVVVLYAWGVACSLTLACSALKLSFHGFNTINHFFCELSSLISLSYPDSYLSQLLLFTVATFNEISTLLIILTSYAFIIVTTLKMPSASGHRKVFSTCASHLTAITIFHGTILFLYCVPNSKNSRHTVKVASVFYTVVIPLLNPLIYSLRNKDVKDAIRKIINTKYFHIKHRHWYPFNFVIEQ
OR5DI, sequence (as listed by the source): as the sequence (Q8NGL1 whole entry) above, with N136D counted along it
OR5DG A156T, sequence (as listed by the source, stated change not applied): as the sequence (Q8NGK9 whole entry) above, with A156T counted along it
OR5DD C62Y, sequence (as listed by the source, stated change not applied): as the sequence (Q8NGL4 whole entry) above, with C62Y counted along it
OR5F1, sequence (as listed by the source): as the sequence (O95221 whole entry) above, with S294N counted along it

C=CCOC(=O)Cc1ccccc1
inactive: all assays above

Cc1c([N+](=O)[O-])c(C)c([N+](=O)[O-])c(C(C)(C)C)c1[N+](=O)[O-]
inactive: OR5D13 (Homo sapiens) | OR5D14 (Homo sapiens) | OR5D16 (Homo sapiens) | OR5D18 (Homo sapiens) | OR5F1 (Homo sapiens)
